Results: the EternaBench riboswitch data

Tested on: MS2 coat protein
Experiment: apparent Kd, MS2 coat protein; higher = weaker binding; RNA-MaP array; FMN 200 µM where present
In short: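 Each design was made on Illumina sequencing-chip clusters by stalled E. coli RNA polymerase and titrated with SNAP-549-labelled MS2 coat protein from 0.7 or 1.5 nM, doubling to 3 µM, in the absence and then the presence of constant ligand. The buffer was 100 mM Tris-HCl pH 7.5, 80 mM KCl, 4 mM MgCl2, BSA, DTT, yeast tRNA and Tween-20. The apparent Kd is the median of filtered per-cluster fits of binding curves, with green signal normalised to red-channel RNA signal and control-cluster median Fmax.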

[1] = designed as: OFF switch for flavin mononucleotide, no ligand
[2] = ligand present: flavin mononucleotide, designed as: OFF switch for flavin mononucleotide
[3] = designed as: ON switch for flavin mononucleotide, no ligand
[4] = ligand present: flavin mononucleotide, designed as: ON switch for flavin mononucleotide

Sequence | apparent Kd [1] [nM] | apparent Kd [2] [nM] | apparent Kd [3] [nM] | apparent Kd [4] [nM]
AGCAUGUGAGGAUAUGUGACCCUCAUCCGAAGGACGAGGGAAUAGAAGGCACAUGAGGAUCACCCAUGUGAUGA | 46.2 | 188 | – | –
ACAUGAGGAUCACCCAUGUCUUUAUCCGAUUCUUCAUUUACGUAGGAUAUCGUCUAUACUAUCAUCGAGAAGGACGUUCUUUAA | – | – | 17.6 | 15.9
ACCGUCCUCGUCAGGAUAUGUAUUGACUCUCCGAUACAGAAGGGACAUGAGGAUCACCCAUGUCCGGGACCUUA | 18.2 | 21.7 | – | –
CUCUUGUUAGGAUAUCAAACCAGUGACGGAACCACUGGAAGUGAGAAGGGACAUGAGGAUCACCCAUGUAAGAA | 55.6 | 113 | – | –
AGCACGAGAGGUGCUGUCUAACCACAUGAGGAUCACCCAUGUAAGGAUAUCGCGGCUAUCGGCAUCGAGAAGGUACAGGGAGCA | 11.2 | 21.6 | – | –
GUUGGGCCUCCCUCUCCACGUUCAACAUGAGGAUCACCCAUGUAGGAUAUCGUUUGUUUUUUUUACGAGAAGGGCGUACUUCCC | 8.99 | 8.06 | – | –
CCAUGGCUGUUAGGAUAUGUCUGACAAAGUCAGACAGAAGGGACAUGAGGAUCACCCAUGUGAAGAAAACCACAUUUGCCAUGG | 7.74 | 7.72 | – | –
GAGCUCGAUGAGAAGGGUUACAUGAGGAUCACCCAUGUCGACCUUGGCGUAACAGGAUAUCAUCGGACUCAGUGCGUUGACCCA | 25.6 | 137 | – | –
UGCGGUAGAGGAUAUACAUUGAAUUUGAUUCAUGUAAAACUACAUGAGGAUCACCCAUGUAGAAGGCUAUCGCU | 17.4 | 36.1 | – | –
CUGCCUACAUGAGGAUCACCCAUGUCUGGCGAAAGAGUUCAGUAGGAUAUGAGAUUGGGUAAUCAUCAGAAGGGCUGGCAAAAG | – | – | 37.5 | 14.2
AUUAUACAUGAGGAUCACCCAUGUCAACAAAGUCGAGGAUAUGGGCAAAUAAAAUAAGAACCAGAAGGCGAAUAAU | – | – | 238 | 61
GGUACCUUCACAGGAUAUGCUAUCGUUUCGGUAGCAGAAGGGUGAUACAUGAGGAUCACCCAUGUGGUGCCAGGGCGUGAGCCC | – | – | 842 | 329
AAAUGCCUGUCGAUGCUCGACAUGAGGAUCACCCAUGUACAGCAGGAUAUGCAGAACAACCUCGUGCAGAAGGGCUGUACCAAU | 54.3 | 157 | – | –
GCUCGAUGCGCUGAGAACAUGAGGAUCACCCAUGUAAAUGGUCAGGAUAUUUACGUGCUUUAUGUAGAGAAGGGACCAUCGAGC | – | – | 110 | 27.3
GCCAUCGCAUGAGGAUAUGCUCCCGUUUCGGGAGCAGAAGGCAUGUCAUAAGACAUGAGGAUCACCCAUGUGGUAAAGAUGGCA | – | – | 237 | 10.3
GCUAGUAUUGCAGGAUAUUGUGUUUAAGGAUGGCAAGAAGGGCAUUACAUGAGGAUCACCCAUGUUUUCCGUAGUCAUACUAGC | 7.34 | 7.28 | – | –
ACUCGACAUGAGGAUCACCCAUGUGAGGAUAUCGUUAUUUACUUUGUUUAUAGUAUCUCGAGAAGGCACAUUUG | 18.1 | 54.6 | – | –
GUCAGCUCGUGAGGAUAUACAACACUGCUUCGGCAGUGUAUUAAGAUCACAUGAGGAUCACCCAUGUAGAAGGCACGAGCUGGU | 14.7 | 260 | – | –
ACAUGAGGAUCACCCAUGUGACCACAAUGGCUGAUAUAGAAACAGGAUAUUCGUGAAUAUCUAACGAAGAAGGGUUAUGACUGG | 77.8 | 85 | – | –
GAUCAACAUGAGGAUCACCCAUGUGAGGAUAUGGACUUGCCCACUUAACCAUUAGAGUCUAGAAGGCGCAUCUA | 27 | 29.9 | – | –
CGUUAUGAUAGAGGAUAUGUAAUACAUGAGGAUCACCCAUGUCACAUGGACAUUGUUUCUAAUUUACAGAAGGCUAUCCUUUCG | 20.3 | 16.3 | – | –
CGCAUCUCCUCAAUUCCUUCACAUGAGGAUCACCCAUGUAGGGAGGAUAUGCAAGCCUAUUGGCGGCAGAAGGCCCUGCAAUGG | 72.9 | 67.4 | – | –
CAGAUAAAAGUGUGGUCCUCGACAUGAGGAUCACCCAUGUACGAGGAUAUGUAAUAUACGGUAUAGCAGAAGGCGUAUGGGUGU | 37.7 | 36.2 | – | –
GCGAUUAAGUAGAAGGUACGAUAUAAAUCAAUGUAAGGAUAUACUGACAUGAGGAUCACCCAUGUUUAAUUUGUUUACUGUCGC | – | – | 7.42 | 5.99
UGUUGUAUUACAGGAUAUCUAUGAUUUUUUUUUAGAGAAGGGUAUUCACAUGAGGAUCACCCAUGUAUAUACGAGGAAGUUGUG | – | – | 51.4 | 62
CCCGGGCCUGUGAGGAUAUCGGGCCCGAAAGGGCCCGAGAAGGCACAUGAGGAUCACCCAUGUAAGGGUUUGGG | 27.4 | 19.7 | – | –
GGACGUCACAUGAACAUGAGGAUCACCCAUGUGAAAACACAUGAGGAUAUGGAUCCUAAUUGGAUCCAGAAGGCAUGGACGUCC | – | – | 476 | 27.2
UUAUAAAGUGUGAGGAUAUGCUGGUCGAUAGAUCAGCAGAAGGCACAUGAGGAUCACCCAUGUAAUAUAUUUUA | 52.1 | 222 | – | –

Sequence | apparent Kd [1] [nM] | apparent Kd [2] [nM] | apparent Kd [3] [nM] | apparent Kd [4] [nM]
CGGUAUCGACAGAAGGACGUAGCACAUGAGGAUCACCCAUGUCCGUAAUGUAGGAUAUGUACGGCCGAUCUCACGCAACACUAA | – | – | 37.1 | 13
GUCCUACAUGAGGAUCACCCAUGUCAGGAUAUGUAGCGUCCGGGCGAUAAGGCUCGGAGCAGAAGGGACAGGUG | 14.2 | 16.2 | – | –
UACCUGAGGCAAAGCCUUAGGUAUACAUGAGGAUCACCCAUGUAGGAUAUGGUAGGCUUUGCUUACCAGAAGGACAUGUUAAUU | 19.8 | 63.8 | – | –
GGGCCCGGAGGAUAUACAUGAGGAUCACCCAUGUACCCGGGUUUUAUUGGGCCCGGGUGUAGAAGGUUGGGCCC | 14.1 | 13.3 | – | –
CUUUUGUGAGGAUAUCAGGUGUGCUAGCGUACUGGUACAUCUGAGAAGGCACAUGAGGAUCACCCAUGUUUCUA | 84.9 | 74.2 | – | –
ACUCAGUCAGGAUAUCGUUAAUUUAAUUGUUUGUUUUAGUUCGAGAAGGGACAUGAGGAUCACCCAUGUACUCA | 25.3 | 51.2 | – | –
GGACGUCACAUGAACAUGAGGAUCACCCAUGUAACUAGACAUGAGGAUAUGGAACCUAAUUGGUUCCAGAAGGCAUGGACGUCC | – | – | 194 | 32.2
AGCGCCAUCGUGAGAUGGCGUAUUACAUGAGGAUCACCCAUGUAGGAUAUCGAUUGCUUUGCAGUCGAGAAGGGCAUGUCCUAG | 35.8 | 42.7 | – | –
GUAGGAAUCACAGGAUAUGCAUGCGCCGCUUCGAUCUACAUGAGGAUCACCCAUGUGUGGUCCGUGUAGAAGGGUGUUUGCUAC | – | – | 80.8 | 34.7
GUACGUGGACAGAAGGUGACAUGAGGAUCACCCAUGUUAGUUGAGGUAUCAGCGAUCUGCGUGAUUGAGGAUAUGUCUGCGGGC | 11.9 | 11.7 | – | –
CCGUGGCAAGGAUAUACGUAGGAGAGGAAGGCAAGAGAAGGACAUGAGGAUCACCCAUGUAGAAGGUGCAGAUC | 56.5 | 56.5 | – | –
AAUUUUUAACAGAAGGCGUUUAUAGUUAAGUUACGAGGAUAUGUAUUACAUGAGGAUCACCCAUGUUACUAGGGUAGUAUAUAA | – | – | 22.1 | 20.7
CGUGCUAUGUAGAAGGCAGAUCUGAUUCAGAUCUGAGGAUAUACAUGAGGAUCACCCAUGUUAUGCACCAGCACGAGAGUGCAA | 6.31 | 10.5 | – | –
CCUGUGUGAGGAUAUGGUGUUAAAAAAAAAAAAUAGCUCCUCCAGAAGGCACAUGAGGAUCACCCAUGUCGUGG | 33.5 | 69.2 | – | –
CGAAGUCCGUAGAAGGGUGACAUGAGGAUCACCCAUGUGCGAGCGGAUGGAGUCAGCGGCUCGCCACAGGAUAUACGGAGCACG | – | – | 30.6 | 65.3
GCAUGGUAUGAGAAGGCAUAAUUUAUCUAACAACAUGAUUACAUGAGGAUCACCCAUGUUUCCAAUGAGGAUAUCAUACCGUGC | 7.83 | 7.12 | – | –
GCAGCGUAUGUAGGAUAUCGGUCAGUUUCUGACCGAGAAGGACAUGAGGAUCACCCAUGUAAAUUACCGACUUUGUCGGGCUGC | 6.67 | 8.62 | – | –
AAAAUGUGAGGAUAUCAGGUGUGCUAGCGAACUGGUACAUCUGAGAAGGCACAUGAGGAUCACCCAUGUUCCUU | 15.8 | 57 | – | –
AAAUUUAACGAAGGAUAUGCUGACAUGAGGAUCACCCAUGUGUGCCUUGUGUUACUGAUUAGGAAGCAGAAGGUCGUAUACAUA | 831 | 414 | – | –
CCGGCUGCUGUGAGGAUAUGCCUGUGCGCCCGCGGGCAGAAGGCACAUGAGGAUCACCCAUGUCCUGCGGUCCC | 39 | 41.2 | – | –
GCCUUAUCGGUCAGGAUAUACACCUGUUAGUUGUUGUAGAAGGGACAUGAGGAUCACCCAUGUACAUUACAUUG | 23.1 | 40.1 | – | –
CCUAUGUGAGGAUAUGGUGUUGGCCACAGGGAAAAGGUCCUCCAGAAGGCACAUGAGGAUCACCCAUGUCGUGA | 84.6 | 158 | – | –
AUGGAUAUCACAGGAUAUGCCCGGGAUACCCGGGCAGAAGGGUGAUCCAUCCUAUGUAAAUACAUGAGGAUCACCCAUGUGUCC | – | – | 75 | 71.2
AAAGUUGGUAGGCCCUCGGAACAUGAGGAUCACCCAUGUAAGGAGGAUAUGCCCGGUACCCGCUGGCAGAAGGCCUUAUAAGAA | 28.2 | 239 | – | –
AUCAGCUCGUCAGGAUAUAGGUCACUGCGUCAGCAGUGUGGUAAGAUCACAUGAGGAUCACCCAUGUAGAAGGGACGAGCUGAU | 17.3 | 59.5 | – | –
AGCUAGCUAGGAUAUGCGUAAAUGUCGAAAGACGUAUUGGGACAUGAGGAUCACCCAUGUAGAAGGAGCUAGCA | 29.1 | 54.5 | – | –
GCAUCGUCGACUGAUAAUGAGCCUAGAAGGCGGACAUGAGGAUCACCCAUGUCUGAUCCUCGGCCCGAGGAUAUAGGUUAAUGA | 12.1 | 8.65 | – | –
